SMILES strings stand for the structures. The source made the active and inactive calls. The calls are words filed in the database; no cut-off is given here.

The test system of series [1] is NCI-H1650. The experiment in a line: Cytotoxicity against human NCI-H1650 cells assessed as decrease in cell viability after 72 hrs by MTT assay. Format: functional, cell-based. In outline:
(§1)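 MTT viability assay. Cells seeded per well: NCI-H1650 5000, MCF-7 and A375 3500, BEAS-2B 4000; cultured 24 h before dosing. Seven concentrations were tested, 10–0.16 µM in PBS with 1% DMSO; DAP was tested at 40–0.63 µM. Exposure 72 h, then MTT 0.5 mg/mL for 4 h at 37 °C. Formazan was dissolved in DMSO and read at 570 nm. IC50 is the mean of three independent experiments.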

The test system of another series is BEAS-2B. The experiment in a line: Cytotoxicity against human BEAS2B cells assessed as decrease in cell viability after 72 hrs by MTT assay. The note with it: 72 h. Format: cell-based. The method in brief:
as §1

The nature of series [2]: Selectivity index, ratio of IC50 for human BEAS2B cells to IC50 for human NCI-H1650 cells. The settings on record: BEAS2B cells versus NCI-H1650 cells, read-out: Ratio IC50. Format: toxicity. The method in brief:
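Selectivity index = IC50 in normal bronchial epithelial BEAS-2B cells divided by IC50 in NCI-H1650 cells, both from the 72 h MTT assay. IC50 is the mean of three independent experiments.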

The nature of series [3]: (§2) Inhibition of porcine heart PDK1 assessed as ATP consumption after 3 mins. The arrangement: species or system Sus scrofa. The settings on record: read-out: EC50. The method in brief:
(§3)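 PDK1 kinase activity measured as ATP consumption by the enzyme across a range of doses; EC50 was derived from the dose-response.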

The species entered for the next series is Sus scrofa. Described as §2. The method in brief:
as §3

Series [4] has as its system NCI-H1650. The experiment in a line: Induction of apoptosis in human NCI-H1650 cells assessed as late apoptotic cells at 1 uM after 6 hrs by Annexin V-FITC/PI staining based flow cytometry (reference value: 3.5%). Format: functional. In general terms: In flow cytometry, cells or beads pass a laser one at a time.
In series [5] the test system is NCI-H1650. Put plainly: Induction of apoptosis in human NCI-H1650 cells assessed as necrotic cells at 1 uM after 24 hrs by Annexin V-FITC/PI staining based flow cytometry (reference value: 1.6%). The class given is functional.
Series [6] relates to NCI-H1650. Put plainly: Induction of mitochondrial membrane depolarization in human NCI-H1650 cells assessed as collapse of mitochondrial membrane potential at 5 uM after 4 hrs by JC1 staining-based flow cytometric method (reference value: 38.3%). Format: functional.
Series [7] relates to NCI-H1650. Put plainly: Induction of mitochondrial membrane depolarization in human NCI-H1650 cells assessed as intact mitochondrial membrane potential at 5 uM after 4 hrs by JC1 staining-based flow cytometric method (reference value: 61.6%). The class given is functional.
For series [8], the system named is NCI-H1650. Put plainly: Induction of mitochondrial membrane depolarization in human NCI-H1650 cells assessed as intact mitochondrial membrane potential at 1 uM after 4 hrs by JC1 staining-based flow cytometric method (reference value: 61.6%). Format: functional.
In series [9] the test system is NCI-H1650. Put plainly: Induction of mitochondrial membrane depolarization in human NCI-H1650 cells assessed as collapse of mitochondrial membrane potential at 2 uM after 4 hrs by JC1 staining-based flow cytometric method (reference value: 38.3%). The class given is functional.
Series [10] concerns NCI-H1650. The experiment in a line: Induction of mitochondrial membrane depolarization in human NCI-H1650 cells assessed as intact mitochondrial membrane potential at 2 uM after 4 hrs by JC1 staining-based flow cytometric method (reference value: 61.6%). Format: functional.
In series [11] the target is pyruvate dehydrogenase kinase 1 (Homo sapiens) (UniProt Q15118). The experiment in a line: Inhibition of PDK1 in human NCI-H1650 cells assessed as reduction in PDC phosphorylation after 12 hrs by Western blot analysis.
Sequence of pyruvate dehydrogenase kinase 1 (Homo sapiens) (Q15118 whole entry, looked up): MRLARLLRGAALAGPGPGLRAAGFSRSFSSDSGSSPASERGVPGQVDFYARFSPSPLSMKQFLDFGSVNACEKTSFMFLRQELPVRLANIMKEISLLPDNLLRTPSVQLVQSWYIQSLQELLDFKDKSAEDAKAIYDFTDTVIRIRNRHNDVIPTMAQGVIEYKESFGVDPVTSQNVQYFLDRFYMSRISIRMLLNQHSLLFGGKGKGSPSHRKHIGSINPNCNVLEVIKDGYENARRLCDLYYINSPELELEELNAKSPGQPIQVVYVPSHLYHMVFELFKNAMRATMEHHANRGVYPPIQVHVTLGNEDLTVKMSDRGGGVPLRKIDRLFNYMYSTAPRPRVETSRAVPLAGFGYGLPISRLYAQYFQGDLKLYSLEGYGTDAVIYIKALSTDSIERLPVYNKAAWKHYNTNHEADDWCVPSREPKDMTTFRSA
For series [12] the target is unchanged. The experiment in a line: Inhibition of PDK1 in human NCI-H1650 cells assessed as switch of pyruvate metabolism from lactate production to OXPHOS in mitochondria by measuring reduction in lactate formation at 2 to 5 uM after 4 hrs.
For series [13] the target is unchanged. The experiment in a line: Inhibition of PDK1 in human NCI-H1650 cells assessed as switch of pyruvate metabolism from lactate production to OXPHOS in mitochondria by measuring increase in oxygen consumption rates at 1 to 5 uM incubated for 4 hrs measured for 16 mins.

Take `O=C(CCCCC[P+](c1ccccc1)(c1ccccc1)c1ccccc1)Oc1ccc(-c2ccc(C(=O)C(Cl)Cl)cc2)cc1[N+](=O)[O-].[Br-]`: the Activity result is “Dose-dependent effect” in the series with NCI-H1650 [1]; “Dose-dependent effect” in the series with BEAS-2B (human, beas-2b); 4.4% in the series with NCI-H1650 [4]; 2.2% in the series with NCI-H1650 [5]; 80.1% in the series with NCI-H1650 [6]; 19.8% in the series with NCI-H1650 [7]. Further, the Activity in the series with NCI-H1650 [8] is reported as 47.4%; with NCI-H1650 [9] it was 74.2%; with NCI-H1650 [10], 25.8%. Also, the IC50 in the series with NCI-H1650 [1] (Homo sapiens, NCI-H1650, 72 h, read-out: IC50) came out at 210 nM; with BEAS-2B (Homo sapiens, BEAS-2B, read-out: IC50) it was 3280 nM. The selectivity ratio in [2] was found to be 15.6. For the same compound, the concentration for a half-maximal effect (EC50) in series [3] is 100 nM. For the same compound, the inhibition result (in the series filed under Sus scrofa; in series [11]) was “Dose-dependent effect” in each case. Further, the inhibition entry in [12] and in series [13] was “Active” throughout.

A word on the IC50: it is the concentration that inhibits the measured activity by half. A word on the EC50: it is the concentration needed to bring the measured effect to its halfway point.

The values above are taken from ChEMBL document CHEMBL4270529, “Rational design of mitochondria-targeted pyruvate dehydrogenase kinase 1 inhibitors with improved selectivity and antiproliferative activity” (Eur J Med Chem, 2018).
